Data as given in ChEMBL document CHEMBL1141306, “ES-242 derivatives and cycloheptapeptides from Cordyceps sp. strains BCC 16173 and BCC 16176” (J Nat Prod, 2007).
Non-standard residues stand in square brackets, D forms with d. Residues, ends and D or L forms follow the SMILES beside them. NMeY = CN[C@@H](Cc1ccc(O)cc1)C(=O)O; dNMeF = CN[C@H](Cc1ccccc1)C(=O)O; Sar = CNCC(=O)O

Legend:
[1] = system: Plasmodium falciparum; test: Antimalarial activity against multidrug-resistant Plasmodium falciparum K1; assay type: functional, organism-based
Summary of the method: (§1)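 Multidrug-resistant P. falciparum K1 cultures assayed by microculture radioisotope technique (Desjardins method). IC50 determined, and percent inhibition measured at a single concentration of 10 µg/mL.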

[2] = system: Plasmodium falciparum; test: Antimalarial activity against multidrug-resistant Plasmodium falciparum K1 at 10 ug/mL; assay type: functional; summary of the method: as §1
[3] = system: KB; test: Cytotoxicity against human KB cells; assay type: functional, cell-based
Summary of the method: (§2)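 Colorimetric cytotoxicity assay on KB (oral epidermoid carcinoma), BC (breast cancer), NCI-H187 (small cell lung cancer) and Vero (African green monkey kidney fibroblast) cells. Values reported as IC50 (µM).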

[4] = Cytotoxicity against human BC cells; assay type: functional, cell-based; summary of the method: as §2
[5] = system: NCI-H187; test: Cytotoxicity against human NCI-H187 cells; assay type: functional, cell-based; summary of the method: as §2
[6] = system: Vero; test: Cytotoxicity against african green monkey Vero cells; assay type: cell-based; settings: Chlorocebus sabaeus; summary of the method: as §2

Row | Compound | IC50 [1] | inhibition at 10 µg/mL [2] | further results
1 | COc1cc(OC)c2c(O)c3c(c(-c4c(OC)cc(OC)c5c(O)c6c(cc45)[C@H](O)[C@H](C)OC6)c2c1)[C@H](O)[C@H](C)OC3 | 12 µM | < 50% | 
2 | COc1cc(OC)c2c(O)c3c(c(-c4c5c(c(O)c6c(OC)cc(O)cc46)CO[C@@H](C)[C@H]5O)c2c1)[C@H](O)[C@H](C)OC3 |  | < 50% | 
3 | CC[C@H](C)[C@@H]1NC(=O)[C@H](Cc2ccc(O)cc2)N(C)C(=O)[C@H](Cc2ccccc2)NC(=O)CN(C)C(=O)[C@@H]2CCCN2C(=O)[C@@H](Cc2ccccc2)N(C)C(=O)[C@H](CC(C)C)NC1=O [CORDYHEPTAPEPTIDE A] (cyclo(F[NMeY]IL[dNMeF]P[Sar])) | 3.8 µM |  | IC50 [3]: 0.78 µM; IC50 [4]: 0.2 µM; IC50 [5]: 0.18 µM; IC50 [6]: 14 µM
4 | COc1cc(OC)c2c(O)c3c(c(-c4c5c(c(O)c6c(OC)cc(OC)cc46)CO[C@@H](C)[C@H]5O)c2c1)[C@H](O)[C@H](C)OC3 | 8.1 µM | < 50% | 
5 | COc1cc(OC)c2c(O)c3c(c(-c4c5c(c(O)c6c(OC)cc(O)cc46)CO[C@@H](C)[C@H]5OC(C)=O)c2c1)[C@H](OC(C)=O)[C@H](C)OC3 |  | < 50% | 
6 | COc1cc(OC)c2c(O)c3c(c(-c4c(O)cc(OC)c5c(O)c6c(cc45)[C@H](O)[C@H](C)OC6)c2c1)[C@H](O)[C@H](C)OC3 | 3.3 µM |  | 
7 | COc1cc(OC)c2c(O)c3c(c(-c4c5c(c(O)c6c(OC)cc(OC)cc46)CO[C@@H](C)[C@H]5OC(C)=O)c2c1)[C@H](OC(C)=O)[C@H](C)OC3 | 3.3 µM |  | 
